According to ChEMBL document CHEMBL1155063 (Bioorg Med Chem, 2008):
Activity calls are given as the source filed them. No cut-off for these calls is given here.

Tests used:
[1] = target: T1, Telomerase reverse transcriptase (Homo sapiens, UniProt O14746); test: Inhibition of telomerase in human H1299 cells at 1 to 20 uM by TRAP assay; assay type: cell-based
How it was run: (§1)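 Modified TRAP assay using 2 µg total lysate from H1299 lung cancer cells as the telomerase source. Compounds were tested at 1, 5, 10 and 20 µM. Products were resolved on 10% polyacrylamide gels and stained with SYBR Green. A Taq-polymerase internal control was included, along with positive and negative controls.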

[2] = Cytotoxicity against human H1299 cells at 100 uM after 48 hrs by MTT assay realtive to control; assay type: functional; details: NCI-H1299, 48 h
How it was run: (§2)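 H1299 non-small-cell lung cells were kept in RPMI 1640 with 10% FBS and penicillin/streptomycin at 37 °C under 5% CO2. About 2 × 10^3 cells per well were pre-incubated for 24 h. Compound was added from freshly made DMSO solution diluted in complete medium and left for 48 h. MTT was then added for 4 h at 37 °C, followed by 20% SDS/50% DMF lysis buffer for 16 h at 37 °C, and absorbance read at 550 nm.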

[3] = Cytotoxicity against human H1299 cells at 10 uM after 48 hrs by MTT assay realtive to control; assay type: functional; details: NCI-H1299, 48 h; how it was run: as §2
[4] = Cytotoxicity against human TERT immortalized BJ1 cells at 100 uM after 48 hrs by MTT assay relative to control; assay type: cell-based, BJ
How it was run: (§3)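 hTERT-immortalized BJ1 fibroblasts were grown in DMEM with 10% FCS, 1 mM pyruvate and 4 mM […]. Cells (about 2 × 10^3 per well) were seeded and held 24 h at 37 °C. Compounds were freshly dissolved in DMSO, diluted into medium and left on the cells 48 h. MTT was added for 4 h, then SDS/DMF lysis buffer for 16 h. Absorbance was read at 550 nm and expressed relative to untreated cells (100%).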

[5] = Cytotoxicity against human TERT immortalized BJ1 cells at 10 uM after 48 hrs by MTT assay relative to control; assay type: cell-based, BJ; how it was run: as §3
[6] = Cytotoxicity against human TERT immortalized BJ1 cells at 1 uM after 48 hrs by MTT assay relative to control; assay type: cell-based, BJ; how it was run: as §3
[7] = Cell viability of human H1299 cells at 1 uM after 48 hrs by MTT assay relative to control; details: NCI-H1299, 48 h
[8] = target: T1, Telomerase reverse transcriptase; test: Effect on human TERT expressed in BJ1 cells at 1 uM after 24 hrs by SEAP assay realtive to control; details: BJ
[9] = target: T1, Telomerase reverse transcriptase; test: Effect on human TERT expressed in BJ1 cells at 10 uM after 24 hrs by SEAP assay relative to control; details: BJ
[10] = target: T1, Telomerase reverse transcriptase; test: Effect on human TERT expressed in H1299 cells at 1 uM after 24 hrs by SEAP assay relative to control
[11] = target: T1, Telomerase reverse transcriptase; test: Effect on human TERT expressed in BJ1 cells at 100 uM after 24 hrs by SEAP assay relative to control; details: BJ
[12] = target: T1, Telomerase reverse transcriptase; test: Effect on human TERT expressed in H1299 cells at 10 uM after 24 hrs by SEAP assay relative to control
[13] = target: T1, Telomerase reverse transcriptase; test: Effect on human TERT expressed in H1299 cells at 100 uM after 24 hrs by SEAP assay relative to control
[14] = target: T1, Telomerase reverse transcriptase; test: Inhibition of G-quadruplex-induced human TERT in H1299 cells by TRAP assay; assay type: cell-based; how it was run: as §1

T1 sequence (O14746 whole entry): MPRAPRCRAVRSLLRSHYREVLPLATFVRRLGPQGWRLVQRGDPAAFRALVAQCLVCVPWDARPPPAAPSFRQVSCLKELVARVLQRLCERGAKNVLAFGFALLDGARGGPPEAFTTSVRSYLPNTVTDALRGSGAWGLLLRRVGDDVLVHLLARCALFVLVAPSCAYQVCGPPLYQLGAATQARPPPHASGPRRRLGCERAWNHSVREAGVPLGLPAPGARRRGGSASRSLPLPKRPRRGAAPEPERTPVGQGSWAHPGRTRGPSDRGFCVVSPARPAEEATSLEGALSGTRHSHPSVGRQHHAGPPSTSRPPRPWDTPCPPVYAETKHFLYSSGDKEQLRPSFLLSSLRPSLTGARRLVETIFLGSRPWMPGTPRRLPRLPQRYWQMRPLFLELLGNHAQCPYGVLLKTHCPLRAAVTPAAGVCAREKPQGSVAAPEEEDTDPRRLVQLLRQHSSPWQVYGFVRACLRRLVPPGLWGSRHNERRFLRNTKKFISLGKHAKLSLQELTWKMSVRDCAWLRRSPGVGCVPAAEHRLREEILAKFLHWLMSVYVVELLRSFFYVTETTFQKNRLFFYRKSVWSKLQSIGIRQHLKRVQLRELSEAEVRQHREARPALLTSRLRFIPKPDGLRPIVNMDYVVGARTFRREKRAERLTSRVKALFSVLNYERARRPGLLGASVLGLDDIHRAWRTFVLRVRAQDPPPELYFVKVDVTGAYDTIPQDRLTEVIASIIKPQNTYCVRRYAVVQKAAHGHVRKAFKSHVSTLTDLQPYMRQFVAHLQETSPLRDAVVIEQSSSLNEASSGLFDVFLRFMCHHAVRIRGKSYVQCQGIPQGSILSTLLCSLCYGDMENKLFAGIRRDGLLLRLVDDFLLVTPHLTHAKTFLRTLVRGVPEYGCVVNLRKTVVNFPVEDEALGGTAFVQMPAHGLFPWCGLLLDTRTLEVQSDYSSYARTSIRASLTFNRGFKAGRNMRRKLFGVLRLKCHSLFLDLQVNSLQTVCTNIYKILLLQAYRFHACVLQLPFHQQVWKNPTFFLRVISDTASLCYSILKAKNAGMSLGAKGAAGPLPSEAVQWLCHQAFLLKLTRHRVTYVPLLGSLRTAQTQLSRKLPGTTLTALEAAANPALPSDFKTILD

Row | Activity [1] | residual activity [8] | residual activity [9] | residual activity [10] | residual activity [11] | residual activity [12] | residual activity [13] | IC50 [14] | SMILES | viability at 100 µM [2] | viability at 10 µM [3] | viability at 48 h, 100 µM [4] | viability at 48 h, 10 µM [5] | viability at 48 h, 1 µM [6] | cell viability at 1 µM [7]
1 | Active | 86% | 61% | 5% | 38% | 13% | 1% |  | CN(C)CCC(=O)Nc1ccc2c(c1)C(=O)c1cc(NC(=O)CCN(C)C)ccc1C2=O | 1% | 53% | 22% | 30% | 94% | 1%
2 |  | 74% | 92% | 89% | 43% | 79% | 61% |  | O=C(CCc1ccccc1)Nc1ccc2c(c1)C(=O)c1cc(NC(=O)CCc3ccccc3)ccc1C2=O | 76% | 94% | 44% | 44% | 89% | 102%
3 |  | 14% | 14% | 96% | 22% | 93% | 80% |  | O=C1c2ccc(NC(=O)C3CCCCC3)cc2C(=O)c2cc(NC(=O)C3CCCCC3)ccc21 | 52% | 63% | 64% | 76% | 87% | 90%
4 |  | 26% | 131% | 90% | 116% | 61% | 37% |  | CCN(CC)CC(=O)Nc1ccc2c(c1)C(=O)c1cc(NC(=O)CN(CC)CC)ccc1C2=O | 25% | 47% | 50% | 67% | 116% | 101%

More lines, now with the values behind:

Row | SMILES | Activity [1] | residual activity [8] | residual activity [9] | residual activity [10] | residual activity [11] | residual activity [12] | residual activity [13] | IC50 [14] | viability at 100 µM [2] | viability at 10 µM [3] | viability at 48 h, 100 µM [4] | viability at 48 h, 10 µM [5] | viability at 48 h, 1 µM [6] | cell viability at 1 µM [7]
5 | O=C(CCN1CCNCC1)Nc1ccc2c(c1)C(=O)c1cc(NC(=O)CCN3CCNCC3)ccc1C2=O | Active |  | 118% | 75% | 131% | 71% | 71% |  | 102% | 94% | 88% | 100% | 96% | 97%
6 | CCCNCCC(=O)Nc1ccc2c(c1)C(=O)c1cc(NC(=O)CCNCCC)ccc1C2=O | Active |  | 133% | 52% |  | 22% | 13% |  | 13% | 50% | 38% | 65% | 75% | 80%
7 | CCNCCC(=O)Nc1ccc2c(c1)C(=O)c1cc(NC(=O)CCNCC)ccc1C2=O | Active |  |  | 68% | 97% | 33% | 22% |  | 34% | 59% | 42% | 73% | 82% | 86%
8 | O=C(CN1CCCCC1)Nc1ccc2c(c1)C(=O)c1cc(NC(=O)CN3CCCCC3)ccc1C2=O |  | 118% | 121% | 74% | 103% | 69% | 63% |  | 35% | 37% | 22% | 78% | 89% | 50%
9 | O=C(CCN1CCCCC1)Nc1ccc2c(c1)C(=O)c1cc(NC(=O)CCN3CCCCC3)ccc1C2=O | Active |  |  | 55% |  | 33% | 25% | 8.4 µM | 18% | 44% | 41% | 54% | 92% | 87%
10 | O=C1c2ccc([N+](=O)[O-])cc2C(=O)c2cc([N+](=O)[O-])ccc21 |  | 55% | 60% | 87% | 65% | 85% | 62% |  | 69% | 95% | 86% | 91% | 91% | 97%
